Most compounds without a hit are left out; they make up all but 0.99% or so of the library.
Rce1 inhib: yeast Rce1p protease inhibitors, primary screen, biochemical, fluorescence, cell-free homogeneous; yeast membranes, quenched prenylated peptide cleavage fluorescence; calls only; 290,000 compounds, 0.27% hits;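 active means fall in fluorescence gain of 50% or more versus controls, with final raw signal at or below 3038400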;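 further: plate controls were neutral control wells for no effect and wells lacking membranes for full effect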
GSK3A inh: blockers of GSK3A enzyme activity – biochemical, luminescence, cell-free homogeneous, HTS, primary screen | Glycogen synthase kinase-3 alpha (Homo sapiens), P49840 | GSK-3 alpha kinase, ADP-Glo luminescence, 60 min | inhibition, % at 10 µM | 320,000 compounds, 0.1% hits;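 active means more than half of replicates show inhibition above 20%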;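 further: GST-tagged GSK-3 alpha with peptide substrate and 25 µM ATP; 0% = DMSO neutral wells and 100% = GW8510 positive control wells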
GSK3beta inhib: human GSK3beta kinase inhibitors, primary screen, biochemical, cell-free homogeneous, HTS; Glycogen synthase kinase-3 beta (Homo sapiens), P49841; GST-GSK3beta kinase, ADP-Glo luminescence, 60 min; hits give low values; activity score (negative = inhibition), % at 10 µM; 300,000 compounds, 0.038% hits; AID 2097, 2009;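 active means more than half of replicate wells score below -50%, meaning over 50% inhibition versus plate controls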;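 further: 0% = median DMSO wells and -100% = median GW8510 positive control wells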
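Test system: GST-fused GSK3beta enzyme, cell-free | Quantity: 1.6 ng GST-GSK3beta enzyme per well | Reagent: 25 µM ATP with peptide substrate | Schedule: 60 min enzyme reaction, room temperature | Signal: Luminescent ADP-Glo measurement of ADP formed | Read-out basis: Score relative to plate controls | Control set: DMSO and 20 µM GW8510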
DYRK1A inh: rat Dyrk1A kinase inhibitors, primary screen, biochemical, single point, plate reader; Dual specificity tyrosine-phosphorylation-regulated kinase 1A (Rattus norvegicus), Q63470; 310,000 compounds, 0.43% hits; ADP-Glo luminescence, NFATc1 peptide; inhibition, % at 12.5 µM; in the data active means inhibition above about 50%;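 further: plate controls were vehicle with enzyme for no effect and no enzyme for full effect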
STK33 inh: inhibitors of purified STK33 kinase, primary screen, biochemical, ADP-Glo luminescence, homogeneous, cell-free. Serine/threonine-protein kinase 33 (Homo sapiens), Q9BYT3. MBP phosphorylation. inhibition, % at 10 µM. 320,000 compounds, 0.073% hits;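 active means inhibition at or above 25%, using the most active replicate where run in duplicate; inactive means inhibition below 25%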
Target sequence (Q9BYT3 whole entry, looked up): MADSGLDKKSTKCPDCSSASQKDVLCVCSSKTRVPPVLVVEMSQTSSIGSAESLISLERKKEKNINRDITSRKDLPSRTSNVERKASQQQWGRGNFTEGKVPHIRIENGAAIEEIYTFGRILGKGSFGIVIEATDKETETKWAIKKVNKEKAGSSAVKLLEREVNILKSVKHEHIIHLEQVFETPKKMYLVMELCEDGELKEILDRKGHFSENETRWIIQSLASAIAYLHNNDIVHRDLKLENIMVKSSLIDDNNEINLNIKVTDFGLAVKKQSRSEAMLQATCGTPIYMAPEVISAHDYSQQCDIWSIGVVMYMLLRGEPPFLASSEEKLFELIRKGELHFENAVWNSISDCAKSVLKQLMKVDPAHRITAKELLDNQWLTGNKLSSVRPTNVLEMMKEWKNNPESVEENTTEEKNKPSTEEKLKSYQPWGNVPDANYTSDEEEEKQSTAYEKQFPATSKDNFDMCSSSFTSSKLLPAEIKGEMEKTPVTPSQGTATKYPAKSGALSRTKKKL
AI-2 QS mod: Vibrio harveyi AI-2 quorum sensing modulators, primary screen, JMH597 strain, luminescence/OD600 ratio | Vibrio harveyi JMH597 AI-2 luminescence/OD600 ratio, 9 h; hits give low values; strain lacks LuxN and CqsS sensors; 0 = neutral-control median | activity change, % at 7.5 µM | 300,000 compounds, 0.4% hits | AID 2094, 2009; in the data active means activity change below about -75%, passing the limit was not always enough;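 further: luminescence divided by OD600 gain over 9 h not by final OD600 alone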
JMH597 growth rt: Vibrio harveyi growth inhibition, confirmation, counter-screen for AI-2 quorum sensing project, JMH597 strain, OD600 absorbance; shares compounds with AI-2 QS mod; 750 compounds, 1% hits; 9 h; lacks LuxN and CqsS sensors; AID 2726, 2010; growth inhibition, % at 7.5 µM;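 active means every replicate shows growth inhibition above 50%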
BB721 lum counter: luminescence inhibition in constitutive-on V. harveyi, confirmation, counter-screen for LuxS inhibitor project, strain BB721, luminescence readout. shares compounds with AI-2 QS mod. Vibrio harveyi BB721 luminescence, 9 h. inhibition, % at 7.5 µM. 750 compounds, 95% hits. AID 2727, 2010;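 active means inhibition above about 80% in every replicate, not just on average, limit read from the data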
BB721 growth: growth inhibition of V. harveyi BB721, confirmation, cytotoxicity control for AI-2 quorum sensing inhibitors, strain BB721, absorbance OD600. Vibrio harveyi BB721 growth, 9 h. AID 2728, 2010. shares compounds with AI-2 QS mod. growth inhibition, % at 7.5 µM. 750 compounds, 3% hits;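 active means every replicate shows growth inhibition above 50%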
AI-2 QS JMH597: Vibrio harveyi AI-2 signaling luminescence modulation – JMH597 strain, confirmation | AID 2736, 2010 | shares compounds with AI-2 QS mod | 750 compounds, 97% hits | inhibition, % at 7.5 µM | Vibrio harveyi JMH597 AI-2 quorum sensing luminescence, 9 h; luxN and CqsS knockout, AI-2 only;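 active means every replicate shows more than 75% inhibition of signal versus neutral control wells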
Starred values were filed as active, the others as inactive.

`CC(OC(=O)CCC(=O)c1ccc(Cl)s1)C(=O)NC1(C#N)CCCCC1` (stereo not drawn) gave GSK3A inh 3, DYRK1A inh -1 and STK33 inh -1.
CCOC(=O)c1ccc(S(=O)(=O)Nc2ccc3cn[nH]c3c2)cc1 was read as Rce1 inhib inactive, GSK3A inh -1, GSK3beta inhib 0, DYRK1A inh 9, STK33 inh 1, AI-2 QS mod -90*, JMH597 growth rt 28, BB721 lum counter 95*, BB721 growth 28 and AI-2 QS JMH597 97*.
For COc1ccc(NC(=O)C2CCCN2C(=O)NC2CCCCC2)c(OC)c1 (stereo not drawn) the results were Rce1 inhib inactive, GSK3A inh 1, GSK3beta inhib -3, DYRK1A inh -10, STK33 inh -1 and AI-2 QS mod 10.
CCc1ccc(Nc2nnc(SCC(=O)c3c(N)n(C4CC4)c(=O)[nH]c3=O)s2)cc1 was read as GSK3A inh -6, DYRK1A inh 0 and STK33 inh 0.
CC(C)(C)N=Cc1c(O)ccc2oc3c(c12)CCCC3 was read as Rce1 inhib inactive, GSK3A inh -2, GSK3beta inhib 3, DYRK1A inh -1, STK33 inh 0 and AI-2 QS mod 28.
CCCNC(=O)c1cc(S(=O)(=O)N2CCCCC2)c[nH]1 was read as Rce1 inhib inactive, GSK3A inh -2, GSK3beta inhib 4, DYRK1A inh 2, STK33 inh -1 and AI-2 QS mod 7.
For COc1cccc(-c2nnc3n2N=C(c2cc(OC)ccc2OC)CS3)c1 the results were Rce1 inhib inactive, GSK3A inh 1, GSK3beta inhib 2, DYRK1A inh 30, STK33 inh 0 and AI-2 QS mod 23.
Screening CC(C)c1ccc(OCC(=O)N2CCc3ccccc3C2)cc1 returned Rce1 inhib inactive, GSK3A inh -2, GSK3beta inhib 0, DYRK1A inh 3, STK33 inh 1, AI-2 QS mod inconclusive, JMH597 growth rt 12, BB721 lum counter 85*, BB721 growth 12 and AI-2 QS JMH597 90*.
Screening COc1ccc(CNC(=O)Nc2cccc(Cl)c2)cc1 returned Rce1 inhib inactive, GSK3beta inhib 1, DYRK1A inh 6, STK33 inh 0, AI-2 QS mod -94*, JMH597 growth rt 0, BB721 lum counter 97*, BB721 growth 14 and AI-2 QS JMH597 98*.
For Cc1ccccc1Nc1nc(N)nc(COc2ccc(C#N)cc2)n1 the results were GSK3A inh -5, GSK3beta inhib -1, DYRK1A inh 10, STK33 inh -1, AI-2 QS mod -83*, JMH597 growth rt 10, BB721 lum counter 93*, BB721 growth 22 and AI-2 QS JMH597 96*.

Source: PubChem BioAssay (Broad Institute)
